Test results reported in ChEMBL document CHEMBL2086239, “Synthesis and biological evaluation of combretastatin-amidobenzothiazole conjugates as potential anticancer agents” (Eur J Med Chem, 2012).
pIC50: −log10 of the molar value. Activity calls are given as the source filed them. No cut-off for these calls is given here.

Tests used:
MDA-MB-231 = experiment: Growth inhibition of human MDA-MB-231 cells after 48 hrs by SRB assay; type: functional; settings: MDA-MB-231, 48 h
Method in brief: (§1)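 NCI 60-cell-line screen: after preliminary screening, tested at five dose concentrations on 59 human tumour lines covering leukemia, lung, colon, CNS, melanoma, ovarian, renal, prostate and breast.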

T47D = experiment: Growth inhibition of human T47D cells after 48 hrs by SRB assay; type: functional
Method in brief: (§2)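 NCI 60-cell-line panel, five-dose testing after preliminary screen; sulforhodamine B protein assay in DMEM with 10% FBS, 37 °C, 5% CO2, 100% humidity. Cells seeded and incubated 24 h before compound addition, then exposed 48 h. Absorbance read at 560 nm; growth percentage relative to control wells; GI50 taken as concentration giving 50% growth inhibition.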

[1] = Inhibition of tubulin polymerization after 30 mins to 1 hr by spectrophotometry
Method in brief: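 This was a kit-based tubulin polymerization assay. Kit tubulin in G-PEM buffer was incubated with compounds, and polymerization was followed as optical density at 340 nm for 30 min to 1 h. Inhibition was read as a decrease in OD. Nocodazole and paclitaxel were run as reference destabilizer and stabilizer.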

SF-539 = experiment: Growth inhibition of human SF539 cells after 48 hrs by SRB assay; type: functional; settings: SF-539, 48 h; method in brief: as §2
COLO 205 = experiment: Growth inhibition of human COLO205 cells after 48 hrs by SRB assay; type: functional; settings: COLO 205, 48 h; method in brief: as §1
SF-268 = experiment: Growth inhibition of human SF268 cells after 48 hrs by SRB assay; type: functional; settings: SF-268, 48 h; method in brief: as §1
OVCAR-4 = experiment: Growth inhibition of human OVCAR4 cells after 48 hrs by SRB assay; type: functional; settings: OVCAR-4, 48 h; method in brief: as §1
EKVX = experiment: Growth inhibition of human EKVX cells after 48 hrs by SRB assay; type: functional; method in brief: as §1
PC-3 = experiment: Growth inhibition of human PC3 cells after 48 hrs by SRB assay; type: functional; settings: PC-3, 48 h; method in brief: as §1
HOP-92 = experiment: Growth inhibition of human HOP92 cells after 48 hrs by SRB assay; type: functional; settings: HOP-92, 48 h; method in brief: as §1
IMR-32 = experiment: Cytotoxicity against human IMR32 cells after 48 hrs assessed as inhibition of cell growth at 10 uM after 48 hrs by SRB assay relative to control; type: functional; settings: IMR-32, 48 h, read-out: GI
Method in brief: (§3)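 SRB protein assay in DMEM with 10% FBS at 37 °C, 5% CO2, 100% relative humidity. Cells seeded in 96-well plates, incubated 24 h, then exposed to drug at 10 µM for 48 h and processed per standard protocol. Absorbance read at 560 nm; growth percentage calculated for test wells relative to control wells.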

Malme-3M = experiment: Growth inhibition of human MALME-3M cells after 48 hrs by SRB assay; type: functional; method in brief: as §1
MCF7 [2] = experiment: Inhibition of microtubule organization in human MCF7 cells at 4 uM after 24 hrs by immunofluorescence analysis; type: cell-based
Method in brief: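 MCF-7 cells were grown in DMEM with 10% fetal calf serum and penicillin/streptomycin at 37 °C and 5% CO2. Cells on cover slips were treated for 24 h, then fixed in 4% paraformaldehyde for 20 min. They were permeabilised with 0.2% Triton X-100, held in methanol at 4 °C overnight and blocked with 1% BSA. Staining used anti-α-tubulin (1:100, 2 h RT), FITC secondary and a DAPI/PI mount, with confocal imaging.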

UACC-62 = experiment: Growth inhibition of human UACC62 cells after 48 hrs by SRB assay; type: functional; settings: UACC-62, 48 h; method in brief: as §2
MCF7 [3] = experiment: Cell cycle arrest in human MCF7 cells assessed as accumulation at G2/M phase at 4 uM after 24 hrs by FACS analysis (reference value: 34.88%); type: functional
MCF7 [4] = experiment: Cell cycle arrest in human MCF7 cells assessed as accumulation at G1 phase at 4 uM after 24 hrs by FACS analysis (reference value: 58.33%); type: functional
SF-295 = experiment: Growth inhibition of human SF295 cells after 48 hrs by SRB assay; type: functional; settings: SF-295, 48 h; method in brief: as §2
BT-549 = experiment: Growth inhibition of human BT549 cells after 48 hrs by SRB assay; type: functional; settings: BT-549, 48 h; method in brief: as §1
DU-145 = experiment: Growth inhibition of human DU145 cells after 48 hrs by SRB assay; type: functional; settings: DU-145, 48 h; method in brief: as §1
K562 = experiment: Growth inhibition of human K562 cells after 48 hrs by SRB assay; type: functional; settings: K562, 48 h; method in brief: as §1
CCRF-CEM = experiment: Growth inhibition of human CCRF-CEM cells after 48 hrs by SRB assay; type: functional; method in brief: as §1
[5] = target: Mitogen-activated protein kinase; ERK1/ERK2 (Homo sapiens) (UniProt P27361+P28482); experiment: Inhibition of nuclear translocation of phosphorylated ERK1/2 in human MCF7 cells at 4 uM after 24 hrs by immunofluorescence assay; type: cell-based
Method in brief: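 MCF-7 cells (DMEM, 10% fetal calf serum, 37 °C, 5% CO2) were treated on cover slips for 24 h. They were fixed in 4% paraformaldehyde, permeabilised with 0.2% Triton X-100, held in methanol at 4 °C overnight and blocked with 1% BSA for 60 min. Anti-phospho-ERK antibody (1:100, 2 h RT) was followed by FITC anti-rabbit secondary for 1 h and a DAPI/PI mount. Subcellular pERK localisation was imaged by confocal microscopy.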

HCT-116 = experiment: Growth inhibition of human HCT116 cells after 48 hrs by SRB assay; type: functional; settings: HCT-116, 48 h; method in brief: as §1
SK-OV-3 = experiment: Growth inhibition of human SKOV3 cells after 48 hrs by SRB assay; type: functional; settings: SK-OV-3, 48 h; method in brief: as §2
OVCAR-8 = experiment: Growth inhibition of human OVCAR8 cells after 48 hrs by SRB assay; type: functional; settings: OVCAR-8, 48 h; method in brief: as §1
RPMI-8226 = experiment: Growth inhibition of human RPMI8226 cells after 48 hrs by SRB assay; type: functional; settings: RPMI-8226, 48 h; method in brief: as §1
MCF7 [6] = experiment: Cytotoxicity against human MCF7 cells at 4 uM after 24 hrs by MTT assay; type: functional, cell-based
Method in brief: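 MCF-7 cells grown in DMEM with 10% fetal calf serum, penicillin and streptomycin at 37 °C, 5% CO2. Seeded at 10,000 cells/well, incubated overnight, then treated 24 h at 4 µM. Medium replaced with fresh medium plus MTT dye, incubated 2 h at 37 °C. Absorbance read at 570 nm; O.D. taken as viability versus untreated control.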

A549 = experiment: Cytotoxicity against human A549 cells assessed as inhibition of cell growth at 10 uM after 48 hrs by SRB assay relative to control; type: functional; settings: A549, 48 h, read-out: GI; method in brief: as §3
NCI-H226 = experiment: Growth inhibition of human NCI-H226 cells after 48 hrs by SRB assay; type: functional; settings: NCI-H226, 48 h; method in brief: as §1

Sequence of Mitogen-activated protein kinase; ERK1/ERK2 (Homo sapiens) (P27361 whole entry, looked up): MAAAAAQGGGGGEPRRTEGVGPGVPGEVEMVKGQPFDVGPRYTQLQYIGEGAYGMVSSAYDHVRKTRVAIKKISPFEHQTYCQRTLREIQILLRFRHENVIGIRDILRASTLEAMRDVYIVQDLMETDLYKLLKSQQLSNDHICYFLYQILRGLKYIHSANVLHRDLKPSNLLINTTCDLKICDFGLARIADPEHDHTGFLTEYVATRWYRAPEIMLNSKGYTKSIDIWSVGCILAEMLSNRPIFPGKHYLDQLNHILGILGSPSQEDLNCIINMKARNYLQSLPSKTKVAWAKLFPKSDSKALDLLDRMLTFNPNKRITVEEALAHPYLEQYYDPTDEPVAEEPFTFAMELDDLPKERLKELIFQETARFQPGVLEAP
Sequence of Mitogen-activated protein kinase; ERK1/ERK2 (Homo sapiens) (P28482 whole entry, looked up): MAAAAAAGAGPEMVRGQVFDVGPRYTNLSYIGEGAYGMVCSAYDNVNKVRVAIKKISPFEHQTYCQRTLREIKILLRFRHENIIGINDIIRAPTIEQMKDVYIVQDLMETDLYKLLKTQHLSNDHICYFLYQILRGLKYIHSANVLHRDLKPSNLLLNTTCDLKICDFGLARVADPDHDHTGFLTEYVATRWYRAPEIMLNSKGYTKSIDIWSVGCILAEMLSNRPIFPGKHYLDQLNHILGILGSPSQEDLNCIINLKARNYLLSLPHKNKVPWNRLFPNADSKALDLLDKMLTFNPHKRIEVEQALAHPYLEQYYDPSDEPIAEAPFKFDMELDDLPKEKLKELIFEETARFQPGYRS

Q: Which GI50 (MDA-MB-231) does the source give for `COc1ccc(/C=C\c2cc(OC)c(OC)c(OC)c2)cc1OCC(=O)Nc1nc2ccccc2s1` here?
A: 190 nM

Q: And the GI50 (T47D)?
A: 1000 nM

Q: And the pIC50 [1]?
A: 5.30

Q: What about the GI50 (SF-539) of the same compound?
A: 45 nM

Q: And the GI50 (COLO 205)?
A: 2830 nM

Q: And the GI50 (SF-268)?
A: 180 nM

Q: And the GI50 (OVCAR-4)?
A: 370 nM

Q: And the GI50 (EKVX)?
A: 38 nM

Q: What about the GI50 (PC-3) of the same compound?
A: 180 nM

Q: What about the GI50 (HOP-92) of the same compound?
A: 39 nM

Q: What about the inhibition of growth at 10 µM (IMR-32) of the same compound?
A: 91%

Q: What about the GI50 (Malme-3M) of the same compound?
A: 1990 nM

Q: What about the inhibition (MCF7 [2]) of the same compound?
A: Active

Q: And the GI50 (UACC-62)?
A: 63 nM

Q: What about the Activity (MCF7 [3]) of the same compound?
A: 46%

Q: What about the Activity (MCF7 [4]) of the same compound?
A: 25.94%

Q: And the GI50 (SF-295)?
A: 220 nM

Q: And the GI50 (BT-549)?
A: 410 nM

Q: And the GI50 (DU-145)?
A: 100 nM

Q: And the GI50 (K562)?
A: 42 nM

Q: What about the GI50 (CCRF-CEM) of the same compound?
A: 78 nM

Q: And the inhibition [5]?
A: Active

Q: And the GI50 (HCT-116)?
A: 46 nM

Q: What about the GI50 (SK-OV-3) of the same compound?
A: 340 nM

Q: And the GI50 (OVCAR-8)?
A: 250 nM

Q: And the GI50 (RPMI-8226)?
A: 150 nM

Q: What about the Activity (MCF7 [6]) of the same compound?
A: Active

Q: And the inhibition of growth at 10 µM (A549)?
A: 44%

Q: What about the GI50 (NCI-H226) of the same compound?
A: 270 nM
